Experimental findings from ChEMBL document CHEMBL1145149, “Functionalized pyrrolidines inhibit alpha-mannosidase activity and growth of human glioblastoma and melanoma cells” (J Med Chem, 2005) are described below.

A short description of assay [1]: Growth inhibition of glioblastoma cells (LN18) by the compound (100 uM) upon incubation for 24 hours using MTT assay. Type of assay: functional, Homo sapiens. The essentials:
(§1)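 Human glioblastoma cells were kept in DMEM with 4.5 g/L glucose, 5% FCS and antibiotics, then plated for 24-72 h. They were exposed in fresh complete medium for 24, 48 or 72 h to 0, 100, 200 or 300 µM compound, with stocks in methanol/PBS 1:20. MTT at 0.2 mg/mL was present for the final 2 h. Formazan was dissolved in 0.1 N HCl/2-propanol and read at 540 nm. Readings were expressed relative to untreated cells. Triplicate wells.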
In general terms: Formazan colour is commonly taken as a measure of viable cells.

The nature of assay [2]: Growth inhibition of glioblastoma cells (LN18) by the compound (200 uM) upon incubation for 24 hours using MTT assay. Type of assay: functional, Homo sapiens. Also noted: unit: %. In short, it runs like this:
as §1

Assay [3] is described as follows: Growth inhibition of glioblastoma cells (LN18) by the compound (300 uM) upon incubation for 24 hours using MTT assay. Type of assay: functional, Homo sapiens. Also noted: unit not given here. The essentials:
as §1

Assay [4] is described as follows: Growth inhibition of glioblastoma cells (LNZ 308) by the compound (100 uM) upon incubation for 24 hours using MTT assay. It is filed as functional, Homo sapiens. The essentials: as §1
A short description of assay [5]: Growth inhibition of glioblastoma cells (LNZ 308) by the compound (200 uM) upon incubation for 24 hours using MTT assay. It is filed as functional, Homo sapiens. In short, it runs like this:
as §1

The nature of assay [6]: Growth inhibition of glioblastoma cells (LNZ 308) by the compound (300 uM) upon incubation for 24 hours using MTT assay. It is filed as functional, Homo sapiens. In short, it runs like this: as §1
Assay [7] concerns the target T1, Alpha-mannosidase (Glycine max) (UniProt Q9SEH8).
T1 sequence (whole entry): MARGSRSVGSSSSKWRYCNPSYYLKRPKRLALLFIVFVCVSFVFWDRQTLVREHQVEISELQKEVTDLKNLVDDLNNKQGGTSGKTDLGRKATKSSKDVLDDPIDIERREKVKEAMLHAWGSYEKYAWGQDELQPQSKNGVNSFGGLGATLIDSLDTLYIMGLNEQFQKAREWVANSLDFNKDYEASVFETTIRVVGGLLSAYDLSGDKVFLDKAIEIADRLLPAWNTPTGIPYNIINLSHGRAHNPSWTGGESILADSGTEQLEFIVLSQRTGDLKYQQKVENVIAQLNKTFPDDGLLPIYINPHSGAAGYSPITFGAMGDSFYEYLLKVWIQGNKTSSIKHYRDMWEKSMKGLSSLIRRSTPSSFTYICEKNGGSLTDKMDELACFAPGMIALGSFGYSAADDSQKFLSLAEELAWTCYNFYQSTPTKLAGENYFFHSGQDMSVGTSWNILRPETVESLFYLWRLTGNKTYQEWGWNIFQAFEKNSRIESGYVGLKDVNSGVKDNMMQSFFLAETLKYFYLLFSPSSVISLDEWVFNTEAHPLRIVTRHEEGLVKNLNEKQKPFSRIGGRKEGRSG
Particulars: Prunus dulcis; 1 mM.

The nature of assay [8]: Growth inhibition of glioblastoma cells (LN18) by the compound (100 uM) upon incubation for 48 hours using MTT assay. Type of assay: functional, Homo sapiens. Also noted: unit: %. In short, it runs like this:
as §1

Assay [9] in a line: Growth inhibition of glioblastoma cells (LN18) by the compound (100 uM) upon incubation for 72 hours using MTT assay. Type of assay: functional, Homo sapiens. Also noted: unit: %. In short, it runs like this:
as §1

Assay [10] in a line: Growth inhibition of glioblastoma cells (LN18) by the compound (200 uM) upon incubation for 48 hours using MTT assay. It is filed as functional, Homo sapiens. Also noted: unit not given here. The essentials: as §1
Assay [11] can be described thus: Growth inhibition of glioblastoma cells (LN18) by the compound (200 uM) upon incubation for 72 hours using MTT assay. It is filed as functional, Homo sapiens. Also noted: unit not given here. The essentials:
as §1

A short description of assay [12]: Growth inhibition of glioblastoma cells (LN18) by the compound (300 uM) upon incubation for 48 hours using MTT assay. Also noted: unit: %. Type of assay: functional, Homo sapiens. The essentials:
as §1

A short description of assay [13]: Growth inhibition of glioblastoma cells (LN18) by the compound (300 uM) upon incubation for 72 hours using MTT assay. Also noted: unit not given here. It is filed as functional, Homo sapiens. In short, it runs like this: as §1
The nature of assay [14]: Growth inhibition of glioblastoma cells (LNZ 308 cell) by the compound (100 uM) upon incubation for 24 hours using MTT assay. Type of assay: functional, Homo sapiens. Also noted: unit not given here. The essentials:
as §1

Assay [15] can be described thus: Growth inhibition of glioblastoma cells (LNZ 308 cell) by the compound (100 uM) upon incubation for 48 hours using MTT assay. Type of assay: functional, Homo sapiens. Also noted: unit not given here. The essentials: as §1
A short description of assay [16]: Growth inhibition of glioblastoma cells (LNZ 308 cell) by the compound (100 uM) upon incubation for 72 hours using MTT assay. Also noted: unit not given here. Type of assay: functional, Homo sapiens. The essentials: as §1
The nature of assay [17]: Growth inhibition of glioblastoma cells (LNZ 308 cell) by the compound (200 uM) upon incubation for 24 hours using MTT assay. It is filed as functional, Homo sapiens. Also noted: unit: %. The essentials: as §1
A short description of assay [18]: Growth inhibition of glioblastoma cells (LNZ 308 cell) by the compound (200 uM) upon incubation for 48 hours using MTT assay. It is filed as functional, Homo sapiens. Also noted: unit: %. The essentials:
as §1

The nature of assay [19]: Growth inhibition of glioblastoma cells (LNZ 308 cell) by the compound (200 uM) upon incubation for 72 hours using MTT assay. It is filed as functional, Homo sapiens. Also noted: unit: %. In short, it runs like this:
as §1

Assay [20] in a line: Growth inhibition of glioblastoma cells (LNZ 308 cell) by the compound (300 uM) upon incubation for 24 hours using MTT assay. Type of assay: functional, Homo sapiens. Also noted: unit not given here. The essentials:
as §1

Assay [21] in a line: Growth inhibition of glioblastoma cells (LNZ 308 cell) by the compound (300 uM) upon incubation for 48 hours using MTT assay. Type of assay: functional, Homo sapiens. Also noted: unit: %. The essentials: as §1
Assay [22] in a line: Growth inhibition of glioblastoma cells (LNZ 308 cell) by the compound (300 uM) upon incubation for 72 hours using MTT assay. Also noted: unit: %. Type of assay: functional, Homo sapiens. In short, it runs like this: as §1
Assay [23] can be described thus: Growth inhibition of glioblastoma cells (LNZ 308) by the compound (100 uM) upon incubation for 48 hours using MTT assay. It is filed as functional, Homo sapiens. In short, it runs like this:
as §1

Assay [24] in a line: Growth inhibition of glioblastoma cells (LNZ 308) by the compound (100 uM) upon incubation for 72 hours using MTT assay. It is filed as functional, Homo sapiens. The essentials:
as §1

Assay [25] in a line: Growth inhibition of glioblastoma cells (LNZ 308) by the compound (200 uM) upon incubation for 72 hours using MTT assay. It is filed as functional, Homo sapiens. The essentials:
as §1

Assay [26] can be described thus: Growth inhibition of glioblastoma cells (LNZ 308) by the compound (300 uM) upon incubation for 48 hours using MTT assay. Type of assay: functional, Homo sapiens. In short, it runs like this:
as §1

The nature of assay [27]: Growth inhibition of glioblastoma cells (LNZ 308) by the compound (300 uM) upon incubation for 72 hours using MTT assay. Type of assay: functional, Homo sapiens. The essentials:
as §1

Assay [28] is described as follows: Growth inhibition of glioblastoma cells (LNZ 308) by the compound (200 uM) upon incubation for 48 hours using MTT assay. It is filed as functional, Homo sapiens. In short, it runs like this:
as §1

The nature of assay [29]: Growth inhibition of glioblastoma cells (LN18) by the compound (300 uM) after 24 hr using MTT assay. It is filed as functional, Homo sapiens. In short, it runs like this:
as §1

The nature of assay [30]: Growth inhibition of glioblastoma cells (LN18) by the compound (200 uM) upon incubation for 24 hr using MTT assay. It is filed as functional, Homo sapiens. In short, it runs like this: as §1
A short description of assay [31]: Growth inhibition of glioblastoma cells (LN18) by the compound (300 uM) upon incubation for 48 hr using MTT assay. Type of assay: functional, Homo sapiens. The essentials: as §1
Assay [32] in a line: Growth inhibition of glioblastoma cells (LN18) by the compound (300 uM) upon incubation for 72 hr using MTT assay. Type of assay: functional, Homo sapiens. The essentials: as §1

In general, inhibition refers to the change of the read-out against control, counted positive when it falls. In the case of `OC[C@@H](NC[C@H]1NC[C@H](O)[C@@H]1O)c1ccccc1`, the Growth inhibition in assay [1] stood at 0; in assay [2] it was 17; in assay [3] it was 7; in assay [4] it was 0; in [5] it was 4; in [6], 28. In assay [7], this compound gave an inhibition of 55%.

For `O=C(OCC(NC[C@H]1NC[C@H](O)[C@@H]1O)c1ccccc1)c1ccc(Br)cc1` (some centres not stated), the Growth inhibition in assay [1] stood at 5; in [8], 17; in assay [9] it was 31; in assay [2], 67; in assay [10], 48; in [11] it was 68. Besides, the Growth inhibition in assay [3] worked out at 92; in assay [12] it was 95; in assay [13], 97; in assay [14], 11; in [15], 15; in assay [16], 24. Besides, the Growth inhibition was 60 in assay [17]; 33 in [18]; 56 in assay [19]; 87 in [20]; 78 in assay [21]; 96 in [22].

On to `O[C@H]1[C@@H](O)CN[C@@H]1CN[C@@H](COCc1cccc(F)c1)c1ccccc1`, for which the Growth inhibition turned out to be 6 in assay [8]; 12 in assay [9]; 19 in assay [2]; 14 in assay [10]; 41 in [11]; 27 in assay [3]. Moreover, the Growth inhibition in assay [12] came to 39; in assay [13], 76; in assay [5], 14; in [14] it was 2; in assay [15], 6; in assay [16], 6. Also, the Growth inhibition came out at 14 in assay [17]; 29 in [18]; 27 in assay [19]; 34 in [20]; 56 in assay [21]; 53 in assay [22].

For `O=C(NCC(NC[C@H]1NC[C@H](O)[C@@H]1O)c1ccccc1)c1cccc(Br)c1` (some centres not stated), the Growth inhibition in assay [8] came out at 20; in assay [9], 43; in assay [2] it was 30; in [10] it was 46; in [11], 61; in [3], 52. The Growth inhibition in assay [12] is 50; in assay [13], 65; in assay [5] it was 20; in assay [14], 2; in assay [15] it was 19; in assay [16], 43. Moreover, the Growth inhibition amounted to 20 in assay [17]; 40 in assay [18]; 52 in [19]; 50 in assay [20]; 42 in [21]; 59 in assay [22].

Consider `OC[C@H](NC[C@H]1NC[C@H](O)[C@@H]1O)c1ccccc1`, for which the Growth inhibition is given as 13 in [1]; 16 in assay [8]; 15 in assay [9]; 19 in assay [2]; 26 in [10]; 12 in [11]. Moreover, the Growth inhibition in [3] came to 22; in assay [12] it was 23; in assay [13], 22; in [4] it was 0; in assay [23], 19; in assay [24], 5. Besides, the Growth inhibition in assay [5] was determined as 8; in assay [25] it was 13; in assay [6], 26; in assay [26], 25; in assay [27], 22; in assay [28] it was 19.

With `O=C(OCC(NC[C@H]1NC[C@H](O)[C@@H]1O)c1ccccc1)c1cccc(Br)c1` (some centres not stated), the Growth inhibition in assay [29] worked out at 16; in [30] it was 10; in [31], 29; in assay [32], 36; in [8], 21; in [9], 18. Moreover, the Growth inhibition turned out to be 25 in assay [10]; 24 in [11]; 5 in assay [5]; 5 in assay [14]; 17 in assay [15]; 13 in [16]. For the same compound, the Growth inhibition in [17] came to 5; in assay [18], 23; in assay [19], 23; in assay [20], 17; in [21] it was 31; in assay [22] it was 34.

Take `O=C(OCC(NC[C@H]1NC[C@H](O)[C@@H]1O)c1ccccc1)c1ccc(F)cc1` (some centres not stated): the Growth inhibition in assay [8] turned out to be 5; in [9], 4; in [2], 22; in [10] it was 16; in assay [11], 14; in assay [3] it was 20. Also, the Growth inhibition came out at 24 in assay [12]; 31 in assay [13]; 16 in assay [5]; 4 in assay [14]; 10 in assay [15]; 8 in assay [16]. In addition, the Growth inhibition in assay [17] came to 16; in [18], 18; in assay [19], 24; in [20], 21; in [21], 17; in assay [22] it was 32.

Turning to `O=C(OCC(NC[C@H]1NC[C@H](O)[C@@H]1O)c1ccccc1)c1ccccc1F` (some centres not stated), the Growth inhibition was 7 in assay [8]; 3 in assay [9]; 17 in assay [2]; 10 in assay [10]; 14 in assay [11]; 26 in assay [3]. Besides, the Growth inhibition in assay [12] is given as 8; in assay [13] it was 15; in assay [14], 0; in assay [15], 6; in assay [16], 0; in assay [17], 18. In addition, the Growth inhibition stood at 15 in [18]; 17 in [19]; 23 in [20]; 18 in [21]; 26 in assay [22].
